# Data as given in publication PMC9291822 (British Journal of Clinical Pharmacology, 2021).
# Where “and” joins values, the source holds several entries; their conditions need not be identical. Equal entries are not always repeated. Entries after “also recorded” stand apart in the source; their conditions may differ. Where two headings read alike, the source gives them in different places.
# How the values were obtained:
# [1] = healthy participants, cited from earlier work
# [2] = repeated administration of 400-mg BID tablets; cited from earlier work
# [3] = tested on: human plasma proteins; experiment: Plasma protein binding by ultrafiltration, 3 h postdose samples; type: in vitro ADME
# [4] = tested on: plasma protein; settings: cited from earlier work
# [5] = tested on: MET; settings: MET inhibitor; cited from earlier work
# [6] = type: in vivo, human
# Method in brief: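 Adults aged 18–75 with hepatic impairment (Child–Pugh A/B/C, also reclassified by NCI Organ Dysfunction Working Group criteria) or normal function, matched on age, weight and sex. Overnight fast (≥10 h), single oral 200 mg (2 × 100 mg tablets), fasting ≥4 h post-dose. Plasma sampled predose to 72 h; parent and metabolite measured by validated LC-MS/MS (LLOQ ~1.00 ng/mL). Noncompartmental analysis; GM ratios vs normal with 90% CIs.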
# [7] = Safety assessments and adverse events after single-dose capmatinib; type: in vivo, human; settings: for AEs, any primary system organ class: regardless of study drug relationship
# Method in brief: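 Single oral 200 mg dose; participants confined from day −1 to day 4. Haematology, chemistry, coagulation and urinalysis at screening, baseline, days 1–2 and end of treatment; vital signs on days 1–3. Triplicate 12-lead ECGs. AEs/SAEs recorded with severity and relatedness, graded per CTCAE v4.03. Phone follow-up at 30 days post-dose.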
# [8] = single oral dose 200 mg, mild, Child–Pugh A (n = 6)
# [9] = single oral dose 200 mg, moderate, Child–Pugh B (n = 8)
# [10] = single oral dose 200 mg, normal (n = 9)
# [11] = single oral dose 200 mg, severe, Child–Pugh C (n = 6)
smiles,measurement,setting,value
CNC(=O)c1ccc(-c2cnc3ncc(Cc4ccc5ncccc5c4)n3n2)cc1F [capmatinib],tolerability,"[1]; single dose of 600 mg, tablet formulation",tolerated
same,PK dose linearity,"[1]; tablets, single dose of 200–600 mg",linear
same,steady state GM accumulation ratio,[2],1.4
same,bound to human plasma proteins,"[3]; 3 hours postdose samples, across all participants",96.7%
same,GM unbound fraction higher vs. normal group,[3]; severe group,~ 44.8%
same,bound to plasma protein,[4],96%
same,IC50,[5],0.6 nM
same,"increase in GM AUCinf, AUClast and Cmax vs. normal group","[6]; NCI classification, both mild and moderate groups",26–46%
same,increase in GM AUCinf vs. normal group,"[6]; NCI classification, mild group",26%
same,increase in GM AUClast vs. normal group,"[6]; NCI classification, mild group",27%
same,increase in GM Cmax vs. normal group,"[6]; NCI classification, mild group",35%
same,increase in GM Cmax vs. normal group,"[6]; NCI classification, moderate group",46%
same,AUC(0-inf),"[6]; human, plasma, po, 200 mg, AUCinf, GM, single oral dose 200 mg, normal (n = 9)",6240 ng·h/mL
same,AUC(0-t),"[6]; human, plasma, po, 200 mg, AUClast, GM, single oral dose 200 mg, normal (n = 9)",6190 ng·h/mL
same,Cmax,"[6]; human, plasma, po, 200 mg, Cmax, GM, single oral dose 200 mg, normal (n = 9)",1740 ng/mL
same,Vd/F,"[6]; human, plasma, po, 200 mg, Vz/F, GM, single oral dose 200 mg, normal (n = 9)",483 L
same,half-life,"[6]; human, plasma, po, 200 mg, t½, GM, single oral dose 200 mg, normal (n = 9)",10.4 h
same,"GM exposures vs. normal group, interim PK analysis","[6]; mild and moderate groups, end of stage 1",< 3 fold
same,GM Vz/F lower vs. normal group,[6]; mild group,32.9%
same,GM t½ shorter vs. normal group,[6]; mild group,48.4%
same,decrease in GM AUCinf vs. normal group,[6]; mild group,23.3%
same,decrease in GM Cmax vs. normal group,[6]; mild group,27.6%
same,increase in GM CL/F vs. normal group,[6]; mild group,30.6%
same,"decrease in GM AUCinf,u vs. normal group","[6]; mild group, unbound",19.3%
same,"decrease in GM AUClast,u vs. normal group","[6]; mild group, unbound",19.6%
same,"decrease in GM Cmax,u vs. normal group","[6]; mild group, unbound",23.9%
same,GM Vz/F lower vs. normal group,[6]; moderate group,39.5%
same,GM t½ shorter vs. normal group,[6]; moderate group,44.5%
same,decrease in GM AUCinf vs. normal group,[6]; moderate group,8.6%
same,decrease in GM Cmax vs. normal group,[6]; moderate group,17.2%
same,increase in GM CL/F vs. normal group,[6]; moderate group,9.7%
same,"GM Cmax,u, AUClast,u and AUCinf,u vs. normal group","[6]; moderate group, unbound",similar
same,GM Vz/F lower vs. normal group,[6]; severe group,53.0%
same,GM t½ shorter vs. normal group,[6]; severe group,41.5%
same,change in GM Cmax vs. normal group,[6]; severe group,remained unchanged; also recorded: remained similar
same,decrease in GM CL/F vs. normal group,[6]; severe group,19.1%
same,increase in GM AUCinf vs. normal group,[6]; severe group,24%
same,"increase in GM AUCinf,u vs. normal group","[6]; severe group, unbound",78%
same,"increase in GM AUClast,u vs. normal group","[6]; severe group, unbound",78%
same,"increase in GM Cmax,u vs. normal group","[6]; severe group, unbound",46%
same,"CL/F, GM",[6]; [8],41.8 L/h
same,"CL/F, mean (SD)",[6]; [8],42.6 (9.23) L/h
same,"CL/F, GM",[6]; [9],35.1 L/h
same,"CL/F, mean (SD)",[6]; [9],36.6 (11.4) L/h
same,"CL/F, GM",[6]; [10],32.0 L/h
same,"CL/F, mean (SD)",[6]; [10],36.1 (19.1) L/h
same,"CL/F, GM",[6]; [11],25.9 L/h
same,"CL/F, mean (SD)",[6]; [11],28.2 (11.7) L/h
same,"AEs, any primary system organ class, maximum Grade 1",[7]; all participants (N = 31),5 (16.1) n (%)
same,"AEs, any primary system organ class, maximum Grade 2",[7]; all participants (N = 31),1 (3.2) n (%)
same,Diarrhoea,[7]; all participants (N = 31),1 (3.2) n (%)
same,Dizziness,[7]; all participants (N = 31),1 (3.2) n (%)
same,Ear and labyrinth disorders,[7]; all participants (N = 31),1 (3.2) n (%)
same,Flatulence,[7]; all participants (N = 31),1 (3.2) n (%)
same,Gastrointestinal disorders,[7]; all participants (N = 31),3 (9.7) n (%)
same,General disorders and administration site conditions,[7]; all participants (N = 31),1 (3.2) n (%)
same,Headache,[7]; all participants (N = 31),2 (6.5) n (%)
same,Hypoglycaemia,[7]; all participants (N = 31),1 (3.2) n (%)
same,Medical device site dermatitis,[7]; all participants (N = 31),1 (3.2) n (%)
same,Metabolism and nutrition disorders,[7]; all participants (N = 31),1 (3.2) n (%)
same,Nausea,[7]; all participants (N = 31),2 (6.5) n (%)
same,Nervous system disorders,[7]; all participants (N = 31),2 (6.5) n (%)
same,Vertigo,[7]; all participants (N = 31),1 (3.2) n (%)
same,participants with AEs suspected to be capmatinib related,[7]; all participants (N = 31),9.7%
same,severity of AEs suspected to be capmatinib related,[7]; all participants (N = 31),grade 1
same,deaths and SAEs,[7]; during study treatment and 30-day follow-up,No deaths and SAEs
same,"AEs, any primary system organ class, maximum Grade 1",[7]; mild (n = 7),2 (28.6) n (%)
same,"AEs, any primary system organ class, maximum Grade 2",[7]; mild (n = 7),1 (14.3) n (%)
same,Diarrhoea,[7]; mild (n = 7),0 n (%)
same,Dizziness,[7]; mild (n = 7),0 n (%)
same,Ear and labyrinth disorders,[7]; mild (n = 7),1 (14.3) n (%)
same,Flatulence,[7]; mild (n = 7),0 n (%)
same,Gastrointestinal disorders,[7]; mild (n = 7),0 n (%)
same,General disorders and administration site conditions,[7]; mild (n = 7),1 (14.3) n (%)
same,Headache,[7]; mild (n = 7),1 (14.3) n (%)
same,Hypoglycaemia,[7]; mild (n = 7),1 (14.3) n (%)
same,Medical device site dermatitis,[7]; mild (n = 7),1 (14.3) n (%)
same,Metabolism and nutrition disorders,[7]; mild (n = 7),1 (14.3) n (%)
same,Nausea,[7]; mild (n = 7),0 n (%)
same,Nervous system disorders,[7]; mild (n = 7),1 (14.3) n (%)
same,Vertigo,[7]; mild (n = 7),1 (14.3) n (%)
same,"AEs, any primary system organ class, maximum Grade 1",[7]; moderate (n = 8),2 (25.0) n (%)
same,"AEs, any primary system organ class, maximum Grade 2",[7]; moderate (n = 8),0 n (%)
same,Diarrhoea,[7]; moderate (n = 8),0 n (%)
same,Dizziness,[7]; moderate (n = 8),1 (12.5) n (%)
same,Ear and labyrinth disorders,[7]; moderate (n = 8),0 n (%)
same,Flatulence,[7]; moderate (n = 8),0 n (%)
same,Gastrointestinal disorders,[7]; moderate (n = 8),2 (25.0) n (%)
same,General disorders and administration site conditions,[7]; moderate (n = 8),0 n (%)
same,Headache,[7]; moderate (n = 8),1 (12.5) n (%)
same,Hypoglycaemia,[7]; moderate (n = 8),0 n (%)
same,Medical device site dermatitis,[7]; moderate (n = 8),0 n (%)
same,Metabolism and nutrition disorders,[7]; moderate (n = 8),0 n (%)
same,Nausea,[7]; moderate (n = 8),2 (25.0) n (%)
same,Nervous system disorders,[7]; moderate (n = 8),1 (12.5) n (%)
same,Vertigo,[7]; moderate (n = 8),0 n (%)
same,"AEs, any primary system organ class, maximum Grade 1",[7]; normal (n = 10),0 n (%)
same,"AEs, any primary system organ class, maximum Grade 2",[7]; normal (n = 10),0 n (%)
same,Diarrhoea,[7]; normal (n = 10),0 n (%)
same,Dizziness,[7]; normal (n = 10),0 n (%)
same,Ear and labyrinth disorders,[7]; normal (n = 10),0 n (%)
same,Flatulence,[7]; normal (n = 10),0 n (%)
same,Gastrointestinal disorders,[7]; normal (n = 10),0 n (%)
same,General disorders and administration site conditions,[7]; normal (n = 10),0 n (%)
same,Headache,[7]; normal (n = 10),0 n (%)
same,Hypoglycaemia,[7]; normal (n = 10),0 n (%)
same,Medical device site dermatitis,[7]; normal (n = 10),0 n (%)
same,Metabolism and nutrition disorders,[7]; normal (n = 10),0 n (%)
same,Nausea,[7]; normal (n = 10),0 n (%)
same,Nervous system disorders,[7]; normal (n = 10),0 n (%)
same,Vertigo,[7]; normal (n = 10),0 n (%)
same,"AEs, any primary system organ class",[7]; all participants (N = 31),6 n (%) and 6 (19.4) n (%)
same,"AEs, any primary system organ class",[7]; mild (n = 7),3 (42.9) n (%)
same,"AEs, any primary system organ class",[7]; moderate (n = 8),2 (25.0) n (%)
same,"AEs, any primary system organ class",[7]; normal (n = 10),0 n (%)
same,"AEs, any primary system organ class",[7]; severe (n = 6),1 (16.7) n (%)
same,"AEs, any primary system organ class, maximum Grade 1",[7]; severe (n = 6),1 (16.7) n (%)
same,"AEs, any primary system organ class, maximum Grade 2",[7]; severe (n = 6),0 n (%)
same,Diarrhoea,[7]; severe (n = 6),1 (16.7) n (%)
same,Dizziness,[7]; severe (n = 6),0 n (%)
same,Ear and labyrinth disorders,[7]; severe (n = 6),0 n (%)
same,Flatulence,[7]; severe (n = 6),1 (16.7) n (%)
same,Gastrointestinal disorders,[7]; severe (n = 6),1 (16.7) n (%)
same,General disorders and administration site conditions,[7]; severe (n = 6),0 n (%)
same,Headache,[7]; severe (n = 6),0 n (%)
same,Hypoglycaemia,[7]; severe (n = 6),0 n (%)
same,Medical device site dermatitis,[7]; severe (n = 6),0 n (%)
same,Metabolism and nutrition disorders,[7]; severe (n = 6),0 n (%)
same,Nausea,[7]; severe (n = 6),0 n (%)
same,Nervous system disorders,[7]; severe (n = 6),0 n (%)
same,Vertigo,[7]; severe (n = 6),0 n (%)
same,tolerability,"[7]; single dose, mild, moderate, severe hepatic impairment and normal hepatic function",well tolerated
same,"changes in chemistry parameters, QTcF or other ECG parameters",[7]; single oral dose 200 mg,No clinically relevant changes
same,changes in haematological parameters,[7]; single oral dose 200 mg,Minimal changes
